# Assay results published in ChEMBL document CHEMBL1671691 (Antimicrob Agents Chemother, 2010).
# Tests used:
# [1] = system: Influenza A virus; assay: Antiviral activity against sInfluenza A virus (A/California/04/2009(H1N1)) infected in MDCK cells from ATCC assessed as log reduction in viral titer at 128 uM after 24 hrs by immunofluorescent assay; type: functional
# Summary of the method: (§1)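 MDCK cells (ATCC or Mill Hill) infected with 2009 pandemic H1N1 at MOI ~0.01, 1 h adsorption at 4°C, washed. DMEM with 2 μg/ml TPCK-trypsin plus drug for 24 h at 37°C. Supernatants titrated on MDCK cells by focus formation: methanol/acetic acid fixation, anti-nucleoprotein MAbs, FITC secondary, foci counted. Titre as log10 FFU per 100 μl; detection limit <10 FFU; quadruplicate wells.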
# [2] = system: Influenza A virus; assay: Antiviral activity against sInfluenza A virus (A/California/04/2009(H1N1)) infected in MDCK cells from ATCC assessed as log reduction in viral titer at 4.7 uM after 24 hrs by immunofluorescent assay; type: functional; summary of the method: as §1
# [3] = system: Influenza A virus; assay: Antiviral activity against sInfluenza A virus (A/California/04/2009(H1N1)) infected in MDCK cells from Mill Hill assessed as log reduction in viral titer at 42.7 uM after 24 hrs by immunofluorescent assay; type: functional; summary of the method: as §1
# [4] = system: Influenza A virus; assay: Antiviral activity against sInfluenza A virus (A/Washington/29/2009(H1N1)) infected in MDCK cells from ATCC assessed as log reduction in viral titer at 4.7 uM after 24 hrs by immunofluorescent assay; type: functional, Influenza A virus (A/Washington/29/2009(H1N1)); summary of the method: as §1
# [5] = system: Influenza A virus; assay: Antiviral activity against Influenza A virus (A/Illinois/10/2009(H1N1)) infected in MDCK cells from ATCC assessed as log reduction in viral titer at 42.7 uM after 24 hrs by immunofluorescent assay; type: functional
# Summary of the method: (§2)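 Yield reduction in MDCK-ATCC or MDCK-Mill Hill cells infected at MOI ∼0.01. Adsorption 1 h at 4°C, washed, then DMEM with 2 μg/ml TPCK-trypsin and drug. At 24 h, supernatants were titrated by immunofluorescent focus assay on MDCK cells with anti-NP monoclonals and FITC secondary. Titres as log10 FFU per 100 μl; detection limit <10 FFU. Quadruplicate, mean ± SD.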
# [6] = system: Influenza A virus; assay: microbe, parasite or virus in culture; settings: (A/Ecuador/5179/2008(H1N1)), MDCK, 72 h
# [7] = system: Influenza A virus; assay: microbe, parasite or virus in culture; settings: (A/turkey/VA/4529/2002 (H7N2)), MDCK, 72 h
# [8] = system: Influenza A virus; assay: Antiviral activity against Influenza A virus (A/Illinois/10/2009(H1N1)) infected in MDCK cells from ATCC assessed as log reduction in viral titer at 4.7 uM after 24 hrs by immunofluorescent assay; type: functional; summary of the method: as §2
# [9] = system: Influenza A virus; assay: Antiviral activity against Influenza A virus (A/Illinois/10/2009(H1N1)) infected in MDCK cells from Mill Hill assessed as log reduction in viral titer at 42.7 uM after 24 hrs by immunofluorescent assay; type: functional; summary of the method: as §2
# [10] = system: Influenza A virus; assay: Antiviral activity against sInfluenza A virus (A/California/04/2009(H1N1))infected in MDCK cells from ATCC assessed as log reduction in viral titer at 14.2 uM after 24 hrs by immunofluorescent assay; type: functional; summary of the method: as §1
# [11] = system: Influenza A virus; assay: microbe, parasite or virus in culture; settings: (A/Brazil/1067/2008(H1N1)), MDCK, 72 h
# [12] = system: Influenza A virus; assay: Antiviral activity against Influenza A virus (A/Illinois/10/2009(H1N1)) infected in MDCK cells from Mill Hill assessed as log reduction in viral titer at 128 uM after 24 hrs by immunofluorescent assay; type: functional; summary of the method: as §2
# [13] = system: Influenza A virus; assay: Antiviral activity against Influenza A virus (A/Illinois/10/2009(H1N1)) infected in MDCK cells from Mill Hill assessed as log reduction in viral titer at 4.7 uM after 24 hrs by immunofluorescent assay; type: functional; summary of the method: as §2
# [14] = system: Influenza A virus; assay: Antiviral activity against Influenza A virus (A/Mexico/4604/2009(H1N1)) infected in MDCK cells from Mill Hill assessed as inhibition of viral replication after 3 days by microscopic analysis using crystal violet stain; type: functional
# [15] = system: Influenza A virus; assay: Antiviral activity against sInfluenza A virus (A/California/04/2009(H1N1)) infected in MDCK cells from Mill Hill assessed as log reduction in viral titer at 14.2 uM after 24 hrs by immunofluorescent assay; type: functional; summary of the method: as §1
# [16] = system: Influenza A virus; assay: Antiviral activity against Influenza A virus (A/Illinois/10/2009(H1N1)) infected in MDCK cells from ATCC assessed as log reduction in viral titer at 14.2 uM after 24 hrs by immunofluorescent assay; type: functional; summary of the method: as §2
# [17] = system: Influenza A virus; assay: microbe, parasite or virus in culture; settings: (A/Swine/South Dakota/03/2008(H1N1)), MDCK, 72 h
# [18] = system: Influenza A virus; assay: Antiviral activity against Influenza A virus (A/California/04/2009(H1N1)) infected in MDCK cells from ATCC assessed as log reduction in viral titer at 1.6 uM after 24 hrs by immunofluorescent assay; type: functional; summary of the method: as §2
# [19] = system: Influenza A virus; assay: Antiviral activity against Influenza A virus (A/California/04/2009(H1N1)) infected in MDCK cells from Mill Hill assessed as log reduction in viral titer at 128 uM after 24 hrs by immunofluorescent assay; type: functional; summary of the method: as §2
# [20] = system: Influenza A virus; assay: Antiviral activity against Influenza A virus (A/Mexico/4604/2009(H1N1)) infected in MDCK cells from ATCC assessed as log reduction in viral titer at 42.7 uM after 24 hrs by immunofluorescent assay; type: functional; summary of the method: as §2
# [21] = system: Influenza A virus; assay: Antiviral activity against Influenza A virus (A/Illinois/10/2009(H1N1)) infected in MDCK cells from Mill Hill assessed as log reduction in viral titer at 14.2 uM after 24 hrs by immunofluorescent assay; type: functional; summary of the method: as §2
# [22] = system: Influenza A virus; assay: Antiviral activity against Influenza A virus (A/Mexico/4604/2009(H1N1)) infected in MDCK cells from ATCC assessed as log reduction in viral titer at 1.6 uM after 24 hrs by immunofluorescent assay; type: functional; summary of the method: as §2
# [23] = system: Influenza A virus; assay: Antiviral activity against Influenza A virus (A/Mexico/4604/2009(H1N1))infected in MDCK cells from Mill Hill assessed as log reduction in viral titer at 4.7 uM after 24 hrs by immunofluorescent assay; type: functional; summary of the method: as §2
# [24] = system: Influenza A virus; assay: Antiviral activity against sInfluenza A virus (A/Washington/29/2009(H1N1)) infected in MDCK cells from Mill Hill assessed as log reduction in viral titer at 4.7 uM after 24 hrs by immunofluorescent assay; type: functional, Influenza A virus (A/Washington/29/2009(H1N1)); summary of the method: as §1
compound,measurement,setting,value
NC(=O)c1nc(F)cnc1O [FAVIPIRAVIR],log10FFU,[1],<1
same,log10FFU,[2],1.8
same,log10FFU,[3],<1
same,log10FFU,[4],3.9
same,log10FFU,[5],2.1
same,EC50,[6],2480 nM
same,EC50,[7],1530 nM
same,log10FFU,[8],4.4
same,log10FFU,[9],1.7
same,log10FFU,[10],<1
same,EC50,[11],1850 nM
same,log10FFU,[12],<1
same,log10FFU,[13],3.8
same,log10FFU,[14],36.16
same,log10FFU,[15],2.3
same,log10FFU,[16],3.1
same,EC50,[17],830 nM
same,log10FFU,[18],2.7
same,log10FFU,[19],<1
same,log10FFU,[20],1.8
same,log10FFU,[21],1.8
same,log10FFU,[22],4.4
same,log10FFU,[23],6.2
same,log10FFU,[24],4.7
